Measurements from ChEMBL document CHEMBL2407028, “Discovery of novel oxazolidinedione derivatives as potent and selective mineralocorticoid receptor antagonists” (Bioorg Med Chem Lett, 2013).

Legend:
Glucocorticoid receptor = target: T1, Glucocorticoid receptor (Homo sapiens, UniProt P04150); assay: Agonist activity at glucocorticoid receptor (unknown origin) by NH Pro assay
T1 sequence (P04150 whole entry): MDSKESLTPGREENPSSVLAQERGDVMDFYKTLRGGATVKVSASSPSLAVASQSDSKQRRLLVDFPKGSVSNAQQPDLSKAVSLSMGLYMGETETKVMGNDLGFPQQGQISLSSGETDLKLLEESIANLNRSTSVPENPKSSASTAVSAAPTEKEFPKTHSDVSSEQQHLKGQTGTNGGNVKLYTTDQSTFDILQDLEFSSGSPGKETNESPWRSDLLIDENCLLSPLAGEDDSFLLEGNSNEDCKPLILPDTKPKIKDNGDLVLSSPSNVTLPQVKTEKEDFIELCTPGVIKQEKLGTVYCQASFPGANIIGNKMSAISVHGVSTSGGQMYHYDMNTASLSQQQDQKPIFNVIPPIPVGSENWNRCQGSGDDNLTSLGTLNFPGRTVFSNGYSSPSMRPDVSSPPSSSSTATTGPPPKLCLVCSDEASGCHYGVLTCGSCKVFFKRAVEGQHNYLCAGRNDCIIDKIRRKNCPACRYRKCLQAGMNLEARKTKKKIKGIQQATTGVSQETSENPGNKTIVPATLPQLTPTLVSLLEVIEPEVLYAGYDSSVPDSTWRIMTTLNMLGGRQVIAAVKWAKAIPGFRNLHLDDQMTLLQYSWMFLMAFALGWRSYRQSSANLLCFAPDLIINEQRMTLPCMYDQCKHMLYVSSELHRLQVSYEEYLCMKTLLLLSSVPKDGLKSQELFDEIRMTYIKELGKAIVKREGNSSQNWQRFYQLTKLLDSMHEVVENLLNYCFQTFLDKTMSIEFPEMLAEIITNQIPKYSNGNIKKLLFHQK

Estrogen receptor beta = Estrogen receptor beta (Homo sapiens, UniProt Q92731); assay: Antagonist activity at estrogen receptor beta (unknown origin) by NH Pro assay
Rattus norvegicus = assay: Dose normalized AUC in rat at 1 mg/kg, iv; assay type: ADME, organism-based; parameters: dose 1 mg/kg, route intravenous; settings: in vivo
How it was run: (§1)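 Rats dosed at 1 mg/kg iv (n = 2) or 1 mg/kg po (n = 3), formulated at 1 mg/mL in PEG 200:water (70:30). Blood concentrations measured by LC/MS/MS after protein precipitation with acetonitrile.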

Estrogen receptor = target: T2, Estrogen receptor (Homo sapiens, UniProt P03372); assay: Antagonist activity at estrogen receptor alpha (unknown origin) by NH Pro assay
T2 sequence (P03372 whole entry): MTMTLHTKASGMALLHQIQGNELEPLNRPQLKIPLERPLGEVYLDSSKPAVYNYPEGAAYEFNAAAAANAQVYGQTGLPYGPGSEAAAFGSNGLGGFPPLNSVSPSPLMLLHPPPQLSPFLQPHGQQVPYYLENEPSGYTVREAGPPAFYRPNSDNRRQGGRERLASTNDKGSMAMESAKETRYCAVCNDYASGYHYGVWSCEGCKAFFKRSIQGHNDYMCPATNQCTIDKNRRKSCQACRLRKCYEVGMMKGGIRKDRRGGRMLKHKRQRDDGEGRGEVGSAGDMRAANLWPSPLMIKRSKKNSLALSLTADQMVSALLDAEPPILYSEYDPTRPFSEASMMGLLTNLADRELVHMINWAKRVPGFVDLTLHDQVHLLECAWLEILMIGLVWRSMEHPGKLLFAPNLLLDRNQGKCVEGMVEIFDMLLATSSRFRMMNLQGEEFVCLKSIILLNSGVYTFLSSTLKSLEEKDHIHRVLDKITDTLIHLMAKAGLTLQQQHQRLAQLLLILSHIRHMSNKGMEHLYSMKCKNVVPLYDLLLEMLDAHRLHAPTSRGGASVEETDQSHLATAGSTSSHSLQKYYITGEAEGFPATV

[1] = Half life in rat at 1 mg/kg, iv and 1 mg/lg, po; assay type: ADME, organism-based; parameters: dose 1 mg/kg, route oral; settings: in vivo; how it was run: as §1
Progesterone receptor = target: T3, Progesterone receptor (Homo sapiens, UniProt P06401); assay: Antagonist activity at progesterone receptor beta (unknown origin) by NH Pro assay
T3 sequence (P06401 whole entry): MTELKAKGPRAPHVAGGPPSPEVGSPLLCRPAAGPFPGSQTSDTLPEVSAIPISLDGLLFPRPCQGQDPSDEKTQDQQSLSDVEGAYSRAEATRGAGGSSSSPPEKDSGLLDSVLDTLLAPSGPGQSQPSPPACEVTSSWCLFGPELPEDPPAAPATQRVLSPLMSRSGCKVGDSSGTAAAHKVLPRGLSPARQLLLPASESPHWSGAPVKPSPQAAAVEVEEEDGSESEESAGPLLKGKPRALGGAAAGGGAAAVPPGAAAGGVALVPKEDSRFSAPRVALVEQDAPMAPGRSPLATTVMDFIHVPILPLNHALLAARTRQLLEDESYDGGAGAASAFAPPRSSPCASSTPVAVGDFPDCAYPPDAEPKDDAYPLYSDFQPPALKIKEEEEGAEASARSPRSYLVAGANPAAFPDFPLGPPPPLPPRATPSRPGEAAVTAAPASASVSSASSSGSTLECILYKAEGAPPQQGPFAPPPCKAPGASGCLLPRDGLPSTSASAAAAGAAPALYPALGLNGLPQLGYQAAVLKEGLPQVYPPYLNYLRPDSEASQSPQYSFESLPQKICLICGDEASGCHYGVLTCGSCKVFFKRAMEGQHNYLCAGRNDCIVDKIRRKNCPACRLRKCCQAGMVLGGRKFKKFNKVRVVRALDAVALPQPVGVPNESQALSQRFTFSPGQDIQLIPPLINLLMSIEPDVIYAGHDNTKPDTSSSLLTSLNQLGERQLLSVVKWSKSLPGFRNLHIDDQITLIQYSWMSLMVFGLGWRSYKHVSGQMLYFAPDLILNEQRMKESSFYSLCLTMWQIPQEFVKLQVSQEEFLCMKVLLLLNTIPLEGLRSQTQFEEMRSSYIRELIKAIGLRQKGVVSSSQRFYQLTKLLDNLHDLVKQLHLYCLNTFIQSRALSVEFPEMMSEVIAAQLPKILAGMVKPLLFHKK

Chain of Estrogen receptor beta (Q92731 whole entry): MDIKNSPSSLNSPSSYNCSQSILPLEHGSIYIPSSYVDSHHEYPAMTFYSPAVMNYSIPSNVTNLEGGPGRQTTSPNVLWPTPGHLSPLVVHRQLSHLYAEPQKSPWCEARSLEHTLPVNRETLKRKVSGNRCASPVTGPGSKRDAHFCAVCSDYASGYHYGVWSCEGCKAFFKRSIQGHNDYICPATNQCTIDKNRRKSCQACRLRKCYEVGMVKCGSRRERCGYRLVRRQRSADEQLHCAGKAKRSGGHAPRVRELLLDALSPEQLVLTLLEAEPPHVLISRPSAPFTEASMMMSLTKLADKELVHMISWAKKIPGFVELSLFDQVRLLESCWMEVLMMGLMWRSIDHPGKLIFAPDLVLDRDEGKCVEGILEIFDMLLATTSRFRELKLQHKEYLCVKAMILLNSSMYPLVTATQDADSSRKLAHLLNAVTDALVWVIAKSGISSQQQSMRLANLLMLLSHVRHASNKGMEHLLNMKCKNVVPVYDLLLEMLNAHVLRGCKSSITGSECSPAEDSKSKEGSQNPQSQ

EC50 (Glucocorticoid receptor) | IC50 (Estrogen receptor beta) | AUC/dose (Rattus norvegicus) | IC50 (Estrogen receptor) | half-life [1] | IC50 (Progesterone receptor) | Structure (SMILES)
> 20 µM | 15 µM | 0.89 µM·kg·h/mg | 17 µM | 2.5 h | 8.1 µM | COc1cc(CNC(=O)[C@@]2(Cc3ccccc3)OC(=O)N([C@@H]3CCc4ccccc43)C2=O)cc(OC)c1
> 20 µM | 15 µM | 0.46 µM·kg·h/mg | 7.3 µM | 2.3 h | 3.6 µM | C[C@H](c1ccc(F)cc1)N1C(=O)O[C@](Cc2ccc(F)cc2)(C(=O)NCc2ccc(Cl)c(Cl)c2)C1=O
